# Measurements: ChEMBL document CHEMBL1130340, “Semisynthetic derivatives of purpuromycin as potential topical agents for vaginal infections” (1997)
# Legend:
# [1] = test system: Candida albicans; assay: In vitro antimicrobial activity against Candida albicans L145; format: functional
# Summary of the method: (§1)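 Candida: broth microdilution MIC in phosphate-buffered Yeast Nitrogen Base broth with glucose (1% w/v) and L-asparagine (0.15% w/v); inoculum about 10^4 cfu/mL; 37 °C, 20–24 h.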
# [2] = test system: Streptococcus pneumoniae; assay: In vitro antimicrobial activity against Streptococcus pneumoniae L44; format: functional
# Summary of the method: (§2)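 Streptococci: broth microdilution MIC in Todd Hewitt broth; inoculum about 10^4 cfu/mL; 37 °C, 20–24 h.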
# [3] = test system: Neisseria gonorrhoeae; assay: In vitro antimicrobial activity against Neisseria gonorrhoeae L997; format: functional
# Summary of the method: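 Broth microdilution MIC in GC Base broth plus 1% (v/v) IsoVitaleX; inoculum about 10^4 cfu/mL; 37 °C.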
# [4] = test system: Staphylococcus aureus; assay: In vitro antimicrobial activity against Staphylococcus aureus L1 65 30% bovine serum; format: functional
# Summary of the method: (§3)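 Broth microdilution MIC against S. aureus L165 in Iso-Sensitest broth, 37 °C, 20–24 h.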
# [5] = test system: Enterococcus faecalis; assay: In vitro antimicrobial activity against Enterococcus faecalis ATCC 7080; format: functional
# Summary of the method: (§4)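 Broth microdilution MIC in Oxoid Iso-Sensitest broth; inoculum about 10^4 cfu/mL; 37 °C for 20–24 h.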
# [6] = test system: Staphylococcus haemolyticus; assay: In vitro antimicrobial activity against Staphylococcus haemolyticus L602; format: functional; summary of the method: as §4
# [7] = test system: Staphylococcus aureus; assay: In vitro antimicrobial activity against Staphylococcus aureus L165; format: functional; summary of the method: as §4
# [8] = test system: Cutibacterium acnes; assay: In vitro antimicrobial activity against Propionibacterium acnes ATCC 6919; format: functional
# Summary of the method: (§5)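 Anaerobe MIC by broth microdilution in Wilkins-Chalgren broth; inoculum 5 × 10^5 cfu/mL; 37 °C.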
# [9] = test system: Haemophilus influenzae; assay: In vitro antimicrobial activity against Haemophilus influenza ATCC 19418; format: functional
# Summary of the method: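 Broth microdilution MIC in Brain Heart Infusion broth plus 1% (v/v) supplement C; inoculum about 10^4 cfu/mL; 37 °C.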
# [10] = test system: Staphylococcus epidermidis; assay: In vitro antimicrobial activity against Staphylococcus epidermidis ATCC 12228; format: functional; summary of the method: as §4
# [11] = test system: Pseudomonas aeruginosa; assay: In vitro antimicrobial activity against Pseudomonas aeruginosa ATCC 10145; format: functional; summary of the method: as §4
# [12] = test system: Escherichia coli; assay: In vitro antimicrobial activity against Escherichia coli L47; format: functional; summary of the method: as §4
# [13] = test system: Streptococcus pyogenes; assay: In vitro antimicrobial activity against Streptococcus pyogenes L49; format: functional; summary of the method: as §2
# [14] = test system: Staphylococcus aureus; assay: In viro antimicrobial activity against Staphylococcus aureus L165 10 x e+6 cfu/ml; format: functional; summary of the method: as §3
# [15] = test system: Bacteroides fragilis; assay: In vitro antimicrobial activity against Bacteroides fragilis ATCC 25285; format: functional; summary of the method: as §5
# [16] = test system: Proteus vulgaris; assay: In vitro antimicrobial activity against Proteus vulgaris ATCC881; format: functional; summary of the method: as §4
# [17] = test system: Trichophyton benhamiae; assay: In vitro antimicrobial activity against Trichophyton mentagrophytes L364; format: functional, Arthroderma benhamiae
# Summary of the method: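 Broth microdilution MIC in YM broth; inoculum 1% (v/v) suspension of mycelia and conidia; 30 °C for 72 h.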
# [18] = test system: Staphylococcus aureus; assay: In vitro antimicrobial activity against Staphylococcus aureus L165 30% bovine serum; format: functional; summary of the method: as §3
# [19] = test system: Candida albicans; assay: Candida albicans L145; format: functional; summary of the method: as §1
# [20] = test system: Nakaseomyces glabratus; assay: In vitro antimicrobial activity against Candida glabrata (1)1; format: functional; summary of the method: as §1
# [21] = test system: Candida albicans; assay: In vitro antimicrobial activity against Candida albicans (24); format: functional; summary of the method: as §1
# [22] = test system: Gardnerella vaginalis; assay: In vitro antimicrobial activity against Gardnerella vaginalis (MIC90); format: functional
# Summary of the method: (§6)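 Agar dilution MIC in Casman medium with 5% (v/v) whole and 0.15% (v/v) lysed rabbit blood; inoculum about 10^5 cfu; 48 h at 37 °C under N2-CO2-H2 (80:10:10).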
# [23] = test system: Candida; assay: Minimum inhibition concentration for 90% inhibition against Candida species; format: functional; summary of the method: as §1
# [24] = test system: Candida; assay: Minimum inhibition concentration for 50% inhibition against Candida species; format: functional; summary of the method: as §1
# [25] = test system: Trichomonas vaginalis; assay: In vitro antimicrobial activity against Trichomonas vaginalis; format: functional
# Summary of the method: (§7)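 Broth microdilution in Trichomonas Culture Medium Base plus 10% horse serum; about 10^5 cells/mL; 48 h at 37 °C under N2-CO2-H2; MIC read by microscopy for viable (motile) protozoa.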
# [26] = test system: Candida tropicalis; assay: In vitro antimicrobial activity against Candida tropicalis (2); format: functional; summary of the method: as §1
# [27] = test system: Gardnerella vaginalis; assay: In vitro antimicrobial activity against Gardnerella vaginalis (MIC50); format: functional; summary of the method: as §6
# [28] = test system: Trichomonas vaginalis; assay: Antimicrobial activity against Trichomonas vaginalis; format: functional; summary of the method: as §7
Compound,MIC [1],MIC [2],MIC [3],MIC [4],MIC [5],MIC [7],MIC [8],MIC [9],MIC [10],MIC [11],MIC [12],MIC [13],MIC [14],MIC [15],MIC [16],MIC [6],other results
COC(=O)c1cc2cc3c(c(O)c2c(=O)o1)OC1(CC2=C(O1)C(=O)c1c(O)c(NCC(F)(F)F)cc(O)c1C2=O)CC3O (centres undefined),8 mg/L,0.06 mg/L,0.06 mg/L,2 mg/L,0.03 mg/L,0.016 mg/L,0.008 mg/L,0.06 mg/L,0.016 mg/L,> 128 mg/L,> 128 mg/L,0.13 mg/L,0.03 mg/L,0.06 mg/L,> 128 mg/L,0.016 mg/L,–
COC(=O)c1cc2cc3c(c(O)c2c(=O)o1)OC1(CC2=C(O1)C(=O)c1c(O)c(NCCNC(=O)OC(C)(C)C)cc(O)c1C2=O)CC3O (centres undefined),> 128 mg/L,0.06 mg/L,0.13 mg/L,2 mg/L,0.13 mg/L,0.13 mg/L,0.016 mg/L,1 mg/L,0.06 mg/L,> 128 mg/L,> 128 mg/L,0.13 mg/L,0.13 mg/L,0.5 mg/L,> 128 mg/L,0.06 mg/L,–
CNc1cc(O)c2c(c1O)C(=O)C1=C(CC3(CC(O)c4cc5cc(C(=O)OC)oc(=O)c5c(O)c4O3)O1)C2=O (centres undefined),2 mg/L,0.016 mg/L,0.06 mg/L,0.25 mg/L,0.03 mg/L,0.016 mg/L,0.008 mg/L,0.13 mg/L,0.008 mg/L,> 128 mg/L,> 128 mg/L,0.03 mg/L,0.06 mg/L,0.03 mg/L,> 128 mg/L,0.016 mg/L,MIC [20]: 128 mg/L; MIC [21]: 0.25 mg/L; MIC90 [22]: 2 mg/L; MIC90 [23]: 2 mg/L; MIC50 [24]: 2 mg/L; MIC [25]: 1 mg/L; MIC [26]: 64 mg/L; MIC50 [27]: 1 mg/L
Cc1ncc([N+](=O)[O-])n1CCO [METRONIDAZOLE],–,–,–,–,–,–,–,–,–,–,–,–,–,–,–,–,MIC [28]: 0.25 mg/L

# Now from value to compound, other results behind:
MIC [1],MIC [2],MIC [3],MIC [4],MIC [5],MIC [7],MIC [8],MIC [9],MIC [10],MIC [11],MIC [12],MIC [13],MIC [14],MIC [15],MIC [16],Compound,MIC [6],other results
64 mg/L,0.06 mg/L,–,–,–,0.13 mg/L,0.06 mg/L,–,–,128 mg/L,16 mg/L,–,0.13 mg/L,0.5 mg/L,128 mg/L,COC(=O)c1cc2cc3c(c(O)c2c(=O)o1)OC1(CC2=C(O1)C(=O)c1c(O)c(NCCN(C)C)cc(O)c1C2=O)CC3O (centres undefined),0.5 mg/L,MIC [17]: 128 mg/L; MIC [18]: 0.25 mg/L
–,0.016 mg/L,0.03 mg/L,1 mg/L,0.06 mg/L,0.06 mg/L,0.004 mg/L,0.06 mg/L,0.06 mg/L,> 128 mg/L,> 128 mg/L,0.03 mg/L,0.13 mg/L,0.13 mg/L,> 128 mg/L,COC(=O)c1cc2cc3c(c(O)c2c(=O)o1)OC1(CC2=C(O1)C(=O)c1c(O)c(NCCO)cc(O)c1C2=O)CC3O (centres undefined),0.13 mg/L,MIC [19]: > 128 mg/L
2 mg/L,0.06 mg/L,0.06 mg/L,1 mg/L,0.06 mg/L,0.06 mg/L,0.06 mg/L,0.06 mg/L,0.06 mg/L,> 128 mg/L,> 128 mg/L,0.06 mg/L,0.06 mg/L,0.06 mg/L,> 128 mg/L,CCNc1cc(O)c2c(c1O)C(=O)C1=C(CC3(CC(O)c4cc5cc(C(=O)OC)oc(=O)c5c(O)c4O3)O1)C2=O (centres undefined),0.06 mg/L,MIC [20]: 32 mg/L; MIC [21]: 0.25 mg/L; MIC90 [22]: 2 mg/L; MIC90 [23]: 4 mg/L; MIC50 [24]: 2 mg/L; MIC [25]: 8 mg/L; MIC [26]: 64 mg/L; MIC50 [27]: 2 mg/L
